# Compound activity: PubChem, The Scripps Research Institute Molecular Screening Center
# HTRA1 inh = HTRA1 (human) protease inhibition; actives 0.5% (n = 340,000); inhibition, % at 5.96 µM; recombinant HTRA1, FP-rhodamine activity-based probe, fluorescence polarization; Q92743; in the data active means inhibition above about 36%;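 further: 0% = enzyme with DMSO and 100% = wells lacking enzyme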
# DAGLB inhibitor = blocks human DAGLB lipase activity; Q8NCG7; HEK293T DAGLB membrane lysate, EnzChek fluorogenic substrate; inhibition, % at 5.17 µM; actives 0.059% (n = 340,000); AID 504411; in the data active means inhibition above about 34%;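 further: 0% = enzyme with vehicle and 100% = wells lacking enzyme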
# rCAG binder = binds r(CAG) RNA repeats. r(CAG) RNA repeat, TO-PRO-1 dye displacement fluorescence. inhibition, % at 3 µM. actives 1.3% (n = 370,000). AID 651821;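 active means inhibition above the plate cutoff, the mean of all test compounds on that plate plus 3 SD, cut at about 35% in these data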;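 further: 0% = DMSO alone and 100% = 100 µM mitoxantrone as full dye displacement; higher means more dye released from RNA so lower well fluorescence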
# PRMT1 inh = inhibitors of human PRMT1. Q99873. recombinant PRMT1, activity-based probe fluorescence polarization. inhibition, % at 2.79 µM. actives 1.3% (n = 370,000);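 active means inhibition above about 21% made by adding two undisclosed values, limit read from the data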
# Target sequence (Q99873 whole entry, looked up): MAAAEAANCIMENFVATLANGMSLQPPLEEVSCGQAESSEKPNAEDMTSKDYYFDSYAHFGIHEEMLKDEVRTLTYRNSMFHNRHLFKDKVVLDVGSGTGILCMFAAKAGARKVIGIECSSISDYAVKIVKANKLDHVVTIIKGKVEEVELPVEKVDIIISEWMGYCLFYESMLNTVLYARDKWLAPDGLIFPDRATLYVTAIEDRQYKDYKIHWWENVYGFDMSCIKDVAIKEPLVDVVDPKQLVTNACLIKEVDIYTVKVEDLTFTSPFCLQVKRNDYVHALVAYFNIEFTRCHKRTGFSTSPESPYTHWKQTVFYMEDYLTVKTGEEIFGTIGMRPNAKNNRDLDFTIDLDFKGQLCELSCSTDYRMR
# LEDGF integ inh = blocks HIV-1 LEDGF/p75-dependent DNA integration; TR-FRET IN-LEDGF/p75 DNA integration, Eu/Cy5; inhibition, % at 3.7 µM; actives 0.64% (n = 370,000); AID 743269;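 active means inhibition above the screen-wide mean plus 3 SD, cut at about 13% in these data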;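 further: signal is the Cy5 over europium emission ratio at 671 and 618 nm; 0% = plate median of compound wells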
# ABHD4 inh = inhibitors of mouse ABHD4; purified mABHD4, FP-Rh probe fluorescence polarization; inhibition, % at 8.92 µM; actives 0.54% (n = 370,000); AID 720543;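 active means inhibition exceeding the mean over every tested compound plus 3 SD, cut at about 30% in these data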;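 further: 0% = plate median of compound wells and 100% = S159A mutant with DMSO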
#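 Material: mouse ABHD4 enzyme, wild type; Benchmarks: S159A mutant high control, sample median low control; Buffer or medium: HEPES pH 7.0, NaCl, Pluronic buffer; Signal: fluorescence polarization; Read-out: percent inhibition of probe binding, normalized to plate controls; Timing: pre-incubation 45 min, probe exposure 60 min, at 25 °C; Dosing: 8.92 µM, single dose.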
# HTRA1 conf = HTRA1 (human) inhibition, confirmation. AID 540248. shares compounds with HTRA1 inh. actives 66% (n = 1,600). recombinant HTRA1, FP-rhodamine activity-based probe, fluorescence polarization. inhibition, % at 5.96 µM;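 active means mean inhibition over three repeats above a set limit taken from the earlier primary screen, cut at about 37% in these data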;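 further: 0% = HTRA1 with DMSO and 100% = wells lacking HTRA1; inhibitors block probe binding so polarization drops and inhibition rises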
# * hit, by the source's call; . = no result shown. Hits are enriched below; roughly 3.2% of the tested compounds scored in any of these assays.
SMILES,HTRA1 inh,DAGLB inhibitor,rCAG binder,PRMT1 inh,LEDGF integ inh,ABHD4 inh,HTRA1 conf
CSc1nnc(C)c(=O)n1COC(=O)COc1ccccc1F,1,-2,-2,6,-4,-3,.
Cn1[nH]cc(C=NC(N)=O)c1=O,47*,-1,0,-2,1,7,1
CN(/N=C/c1ccc(O)cc1O)c1ncc(C(F)(F)F)cc1Cl,56*,0,2,0,2,7,89*
CCN1c2ccccc2N(C)C1(C)c1ccccc1 (stereo unspecified),42*,2,.,.,.,.,8
O=C(CSc1nc2ccccc2o1)NCC1CCCO1 (stereo unspecified),55*,1,-8,0,0,-10,13
O=C(CCCn1c(SCC(=O)c2ccc(O)c(O)c2)nc2ccccc2c1=O)NCC1CCCO1 (stereo unspecified),38*,3,20,7,1,16,36*
COc1cc(/C=C2/CCCC(C(=O)C(F)(F)F)=C2O)ccc1O,8,-3,5,1,-1,8,.
Cc1ccc(Nc2nc(-c3sc(N)nc3C)cs2)cc1,50*,0,15,1,7,16,31
C#Cc1ccc([C@H]2C=C(C(=O)OCC=C)O[C@@H](OCc3ccc(CO)cc3)C2)cc1,-46,-3,10,-1,2,-5,.
COc1cc(C)c2sc3ccccc3c(=O)c2c1NCCN(C)C,36*,11,10,9,-4,24,44*
Cn1c(=O)c2c(nc(CN3CCN(C(=O)c4ccco4)CC3)n2Cc2cccc(Cl)c2)n(C)c1=O,0,4,-3,0,3,-9,.
Cc1coc2c1c(C)cc1oc(=O)c(CC(=O)NCC(=O)NCC(=O)O)c(C)c12,1,-3,6,0,0,0,.
Cc1nc(N)sc1-c1csc(Nc2ccc(Cl)cn2)n1,42*,6,20,5,-3,20,37*
N#CC(c1nc2ccccc2nc1N1CCCC1)S(=O)(=O)c1ccccc1 (stereo unspecified),39*,0,10,9,2,6,5
O=C(O)CC(c1ccc(Br)cc1)N1Cc2ccccc2C1=O (stereo unspecified),4,1,3,-7,3,3,.
C/C(=N\O)C(=O)NCc1ccncc1,1,0,-2,-4,0,-6,.
CCn1c(CSc2nnc3ccccn23)nc2cc(C(=O)O)ccc21,37*,2,-7,3,3,40*,79*
CC(NC(=O)Nc1ccc(F)cc1F)c1ccc2c(c1)OCO2 (stereo unspecified),-3,0,-1,-3,2,0,.
Cc1ccc2nc(-c3ccc(O)c(O)c3)cn2c1,45*,-1,4,2,23*,14,74*
O=C1C=CC(=O)C(CNc2ccc(C(=O)OCc3ccccc3)cc2)=C1,42*,6,30,11,7,36*,18
CCc1ccc(CNc2ccc(O)cc2)cc1,73*,5,.,.,.,.,52*
Cc1ccc(-n2c(-c3cccnc3)n[nH]c2=S)c(C)c1,2,-4,-2,0,0,-7,.
Cc1cc(SCC(=O)N/N=C/c2ccc(O)c(O)c2O)c(C)cc1Br,62*,24,55*,35*,1,50*,67*
CCOc1ccccc1CNc1ccc(O)cc1,61*,6,13,19,25*,57*,24
COc1cc(OC)cc(C(=O)Oc2c(CN3CCOCC3)cc(Cl)c3cccnc23)c1,38*,0,0,1,1,8,3
SMILES,HTRA1 inh,DAGLB inhibitor,rCAG binder,PRMT1 inh,LEDGF integ inh,ABHD4 inh,HTRA1 conf
COC(=O)C(=NNc1c(C)n(C)n(-c2ccccc2)c1=O)C(=O)OC,3,-1,0,2,3,-3,.
c1csc(-c2ccn[nH]2)c1,-4,-1,4,-2,2,1,.
Cc1ccc(C(=O)Nn2c(N)c(S(=O)(=O)c3ccc(C)cc3)c3nc4ccccc4nc32)cc1,-13,-6,29,3,0,-6,.
CCOc1cc([C@H]2[C@@H]3CCCC[C@]3(O)CCN2CC(=O)NCc2ccco2)ccc1O,0,0,5,-3,1,-3,.
O=C(NCCc1ccccc1)c1ccc(Sc2ccccc2Cl)c([N+](=O)[O-])c1,.,.,4,-3,4,-1,.
COC(=O)C1=C(C)N(Cc2cccc(C(F)(F)F)c2)C(=NCc2ccc(OC)cc2)NC1c1ccccc1C(F)(F)F (stereo unspecified),.,.,4,0,-2,7,.
C/C(CC(=O)Nc1ccc2ccccc2c1)=N\NC(=O)c1ccc(O)c(O)c1,69*,8,24,-2,5,9,84*
COc1ccccc1NC(=S)NCc1ccc2c(c1)cc(C)n2C,38*,6,5,-2,5,2,-6
CCC[n+]1c(C)sc2c3c(ccc21)CCCC3,46*,-3,.,.,.,.,50*
Nc1ccccc1NC1CCCCC1,41*,4,5,8,-1,14,48*
CCOC(=O)C1CCCN(C(=O)C2c3ccccc3Oc3ccccc32)C1 (stereo unspecified),53*,-13,-8,11,-4,12,-8
CC(C)Nc1nc2ccccc2c(=O)[nH]1,0,-1,-1,-2,0,1,.
[O-][n+]1nc2ccccc2c2ccccc21,4,3,4,-2,0,-6,.
COc1cc(NC(C)CCc2ccccc2)cc(OC)c1OC (stereo unspecified),40*,-1,-1,4,3,18,27
Cc1ccc(C)c(Cc2c(C)nc(C)[nH]c2=O)c1,-1,1,3,1,3,-2,.
COCc1nc2ccccc2n1Cc1ccc(Br)cc1,-7,-2,-4,-3,0,-3,.
CN(C)c1ccc(C=Cc2ccnc3c(O)cccc23)cc1,63*,-2,2,-2,2,-3,54*
CC(C)[C@H](NC(=O)c1ccccc1)C(=O)NC1CCCCCCC1,-4,1,2,-2,1,-6,.
CCn1c(CSc2nnc(-c3ccncc3)n2CCOC)nc2cc(C(=O)O)ccc21,27,1,-1,0,6,13,.
Cc1cc2cc(CNC(=S)NC3CCCCC3)ccc2n1C,40*,7,5,0,-1,6,-6
C[N+](C)(C)c1ccc(/C=N/Nc2nc(Cl)c(C#N)c(Cl)c2Cl)cc1,18,-1,9,3,3,7,.
